Results as given in ChEMBL document CHEMBL4261513, “Dichloro-naphthoquinone as a non-classical inhibitor of the mycobacterial carbonic anhydrase Rv3588c” (Medchemcomm, 2017).

Columns and labels:
[1] = target: T1, Carbonic anhydrase 2 (Mycobacterium tuberculosis) (UniProt P9WPJ9); test: (§1) Inhibition of recombinant Mycobacterium tuberculosis N-terminal Hi-tagged Rv3588c expressed in Escherichia coli BL21-Al cells measured for 10 secs by m-cresol purple staining based stopped-flow CO2 hydration assay
T1 sequence (whole entry): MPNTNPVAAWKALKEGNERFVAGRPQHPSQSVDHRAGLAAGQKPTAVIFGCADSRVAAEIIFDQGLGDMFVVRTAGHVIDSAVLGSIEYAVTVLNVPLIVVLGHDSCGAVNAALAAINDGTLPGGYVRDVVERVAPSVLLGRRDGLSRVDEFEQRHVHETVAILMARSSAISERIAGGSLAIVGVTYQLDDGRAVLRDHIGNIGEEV
Procedure, shortened: (§2)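 His-tagged Rv3588c in stopped-flow CO2 hydration with m-cresol purple read-out, in 100 mM Na2SO4, 25 mM TAPS pH 8.5 against CO2-saturated water. Five compound concentrations, starting from […]. Initial rates taken over the first 10 s. Dose-response data fitted to a curve.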

Carbonic anhydrase 2 = target: T2, Carbonic anhydrase 2 (Mycobacterium tuberculosis, UniProt P9WPJ9); test: as §1; procedure, shortened: as §2
T2 sequence (P9WPJ9 whole entry): T1 sequence (whole entry)

[2] = target: T3, Beta-carbonic anhydrase 1 (Mycobacterium tuberculosis) (UniProt P9WPJ7); test: Binding affinity to recombinant Mycobacterium tuberculosis Rv1284 expressed in Escherichia coli BL21-Al cells assessed as change in melting temperature by SYPRO Orange dye based differential scanning fluorimetric method
T3 sequence (whole entry): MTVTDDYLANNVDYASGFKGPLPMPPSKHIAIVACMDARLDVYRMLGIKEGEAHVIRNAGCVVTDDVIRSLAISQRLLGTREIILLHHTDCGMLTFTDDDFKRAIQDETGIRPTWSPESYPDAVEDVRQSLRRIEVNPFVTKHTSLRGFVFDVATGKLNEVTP

[3] = target: T3, Beta-carbonic anhydrase 1 (Mycobacterium tuberculosis); test: Inhibition of recombinant Mycobacterium tuberculosis Rv1284 expressed in Escherichia coli BL21-Al cells assessed as enzyme residual activity at 25 uM measured for 10 secs by m-cresol purple staining based stopped-flow CO2 hydration assay relative to control
Procedure, shortened: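 Untagged Rv1284, purified by QA52 anion exchange at pH 8.0 and SP-Sepharose cation exchange at pH 4.5, and dialysed into 100 mM NaCl, 20 mM HEPES pH 7.5. Stopped-flow CO2 hydration with m-cresol purple read-out. Sample buffer was 100 mM Na2SO4, 25 mM TAPS pH 8.5, 5 μM enzyme plus compound, mixed 1:1 with CO2-saturated water. Initial rates from the first 10 s, at least five traces.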

[4] = target: T1, Carbonic anhydrase 2 (Mycobacterium tuberculosis); test: Inhibition of recombinant Mycobacterium tuberculosis N-terminal Hi-tagged Rv3588c expressed in Escherichia coli BL21-Al cells assessed as enzyme residual activity at 25 uM measured for 10 secs by m-cresol purple staining based stopped-flow CO2 hydration assay relative to control
Procedure, shortened: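 Rv3588c with an N-terminal His tag, purified by QA52 anion exchange and then Ni-NTA at pH 8.0, and dialysed into 100 mM NaCl, 20 mM HEPES pH 7.5. Stopped-flow CO2 hydration followed by m-cresol purple absorbance. Sample buffer was 100 mM Na2SO4, 25 mM TAPS pH 8.5, 5 μM protein plus compound, mixed 1:1 with CO2-saturated water. Initial rates over the first 10 s, at least five traces each.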

[5] = target: Carbonic anhydrase 2 (Homo sapiens) (UniProt P00918); test: Inhibition of recombinant human carbonic anhydrase 2 expressed in Escherichia coli BL21 (DE3) assessed as enzyme residual activity at 25 uM measured for 10 secs by m-cresol purple staining based stopped-flow CO2 hydration assay relative to control
Procedure, shortened: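 Codon-optimised synthetic human CA II gene expressed in bacteria. Activity measured by stopped-flow CO2 hydration, monitoring m-cresol purple absorbance. Sample buffer was 100 mM Na2SO4, 25 mM TAPS pH 8.5, 5 μM protein with compound, mixed 1:1 with CO2-saturated water. Initial rates over the first 10 s, from at least five traces per compound.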

Row | SMILES | Imax [1] [%] | IC50 (Carbonic anhydrase 2) [µM] | deltaTm [2] [K] | Activity [3] [%] | Activity [4] [%] | Activity [5] [%]
1 | COC1=CC(=O)c2ccccc2C1=O [2-Methoxy-1,4-naphthoquinone] | 40 | 2.3 | -0.5 | 62.3 | 84.5 | 104
2 | CCN(CC)CCCNC1=C(Cl)C(=O)c2ccccc2C1=O | – | – | -0.6 | 68.5 | 93.8 | –
3 | O=C1C=CC(=O)c2ccccc21 | – | – | -8.8 | 76.6 | 94.8 | –
4 | Clc1cc2ccccc2cc1Cl | – | – | 1.3 | 80.3 | 82.8 | –
5 | O=C1C=C(Br)C(=O)c2ccccc21 | – | – | -10.1 | 72.2 | 68.1 | 109
6 | O=C1C(Cl)=C(NCc2ccccc2)C(=O)c2ccccc21 | – | – | -2.5 | 96.5 | 99.1 | –
7 | O=C1C2=C(C(=O)c3ccccc31)S(=O)(=O)C=CN2 | – | – | -1.1 | 74.6 | 78.3 | –
8 | CN(C)CCCNC1=C(Cl)C(=O)c2ccccc2C1=O | – | – | -0.9 | 79.4 | 110 | –
9 | CC(C)CCNC1=C(Cl)C(=O)c2ccccc2C1=O | – | – | -1.5 | 103 | 103 | –
10 | COC1=CC(=O)C=C(CO)C1=O | – | – | 0.1 | 101 | 104 | –
11 | O=C1C2=C(C(=O)c3ccccc31)S(=O)(=O)CCN2 | – | – | -0.4 | 79.5 | 80.6 | –
12 | O=C1C(Cl)=C(NCCc2ccccc2)C(=O)c2ccccc21 | – | – | -0.7 | 110 | 93.2 | –
13 | O=C1C(Cl)=C(Cl)C(=O)c2ccccc21 [Dichlon] | 84 | 1.2 | -10.2 | 81.5 | 16.1 | 96.8
14 | O=C1C(O)=C([C@H]2CC[C@H](c3ccc(Cl)cc3)CC2)C(=O)c2ccccc21 | – | – | -0.5 | 83.1 | 80.7 | –
15 | COCCNC1=C(Cl)C(=O)c2ccccc2C1=O | – | – | -1.5 | 67.2 | 98.8 | –
